Results taken from ChEMBL document CHEMBL1142116, “Mixed lignan-neolignans from Tarenna attenuata” (J Nat Prod, 2007).

Tests used:
Assay type in all cases: functional
PC-12 [1] = assay: Antioxidant effect against hydrogen peroxide-induced impairment in PC12 cells assessed as cell viability at 0.4 uM by MTT assay relative to control; settings: Rattus norvegicus, read-out: Activity
Outline: (§1)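 PC12 cells seeded in RPMI 1640 with 10% newborn bovine serum; after 24 h, compound (0.4–50 µM) added together with freshly prepared H2O2 (0.2 mM final) in PBS for 1 h. Then MTT (0.5 mg/mL in PBS) for 4 h, lysis with 5% i-BuOH/10% SDS/0.004% HCl overnight, OD 570 nm; viability as % of untreated control; n = 5, mean ± SD.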

PC-12 [2] = assay: Antioxidant effect against hydrogen peroxide-induced impairment in PC12 cells assessed as cell viability at 50 uM by MTT assay relative to control; settings: Rattus norvegicus, read-out: Activity; outline: as §1
PC-12 [3] = assay: Antioxidant effect against hydrogen peroxide-induced impairment in PC12 cells assessed as cell viability at 2 uM by MTT assay relative to control; settings: Rattus norvegicus, read-out: Activity; outline: as §1
PC-12 [4] = assay: Antioxidant effect against hydrogen peroxide-induced impairment in PC12 cells assessed as cell viability at 10 uM by MTT assay relative to control; settings: Rattus norvegicus, read-out: Activity; outline: as §1
[5] = tested on: Radical scavenging activity; assay: Antioxidant effect assessed as DPPH radical scavenging activity
Outline: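 Compound at five concentrations (0.16–100.0 µM) mixed 1:1 with 0.1 mM DPPH in EtOH, 30 min at 37 °C, absorbance at 517 nm. Scavenging % = (Acontrol − Asample)/Acontrol × 100; IC50 from concentration series.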

Compound	IC50 [5]	viability at 0.4 µM (PC-12 [1])	viability at 50 µM (PC-12 [2])	viability at 2 µM (PC-12 [3])	viability at 10 µM (PC-12 [4])
COc1cc(C(O)C(CO)Oc2c(OC)cc([C@@H]3Oc4c(OC)cc(/C=C/C=O)cc4[C@H]3CO)cc2OC)ccc1O (stereo not given in full)	147 µM	56.9%	64.8%	56.8%	62.6%
COc1cc2c(c(OC)c1O)[C@@H](CO)[C@@H](c1cc(OC)c(OC)c(OC)c1)O2	45 µM	61.4%	55%	58%	58.2%
CCOC(c1ccc(O)c(OC)c1)C(O)CO (stereo not given)	132 µM	54.1%	57.3%	54.9%	56.8%
COc1cc([C@H](O)[C@@H](CO)Oc2c(OC)cc([C@@H]3OC[C@@H]4[C@H]3CO[C@H]4c3cc(OC)c(O[C@H](CO)[C@@H](O)c4ccc(O)c(OC)c4)c(OC)c3)cc2OC)ccc1O	55 µM	52.2%	55.3%	53.2%	54.3%
CC1=NN(c2ccccc2)C(=O)C1 [EDARAVONE]	27 µM	55.5%	25.6%	53.1%	47.8%

Second part, led by results:

IC50 [5]	Compound	viability at 0.4 µM (PC-12 [1])	viability at 50 µM (PC-12 [2])	viability at 2 µM (PC-12 [3])	viability at 10 µM (PC-12 [4])
87 µM	COc1cc([C@H](O)[C@@H](CO)Oc2c(OC)cc([C@@H]3OC[C@@H]4[C@H]3CO[C@H]4c3cc(OC)c(O[C@H](CO)[C@@H](O)c4cc(OC)c(O)c(OC)c4)c(OC)c3)cc2OC)ccc1O	51.9%	54.1%	54.3%	54.7%
201 µM	COc1cc(C(O)C(CO)Oc2ccc(C(O)C(CO)Oc3c(OC)cc([C@@H]4Oc5c(OC)cc(/C=C/C=O)cc5[C@H]4CO)cc3OC)cc2OC)ccc1O (stereo not given in full)	52.8%	55.9%	47.9%	64.4%
127 µM	COc1cc(C(O)C(CO)Oc2c(OC)cc(C(O)C(CO)Oc3c(OC)cc([C@@H]4Oc5c(OC)cc(/C=C/C=O)cc5[C@H]4CO)cc3OC)cc2OC)ccc1O (stereo not given in full)	50.3%	51%	54.7%	55.2%
72 µM	COc1cc(C(O)C(CO)Oc2c(OC)cc([C@@H]3OC[C@@H]4C(=O)OC[C@@H]43)cc2OC)ccc1O (stereo not given in full)	59.3%	45.7%	61.8%	59.4%
